Data on one compound can be found in ChEMBL document CHEMBL1154727, “Cytotoxic activity of 3-(5-phenyl-3H-[1,2,4]dithiazol-3-yl)chromen-4-ones and 4-oxo-4H-chromene-3-carbothioic acid N-phenylamides” (Eur J Med Chem, 2010).

pIC50: −log10 of the molar value.

The test system of assay [1] is IMR-32. As to the kind of experiment: Growth inhibition of human IMR32 cells at 1 uM after 48 hrs by sulforhodamine B assay. The class given is functional. Particulars: IMR-32, 48 h, read-out: GI. The procedure, abridged: (§1)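 Cells grown in RPMI-1640 with 10% FBS and antibiotics, plated at 1 × 10^4 cells/well for 24 h at 37 °C, 5% CO2. Agents diluted in gentamycin-containing medium, then added in quadruplicate for 48 h. Cells fixed with cold TCA at 4 °C for 1 h, stained with 0.4% SRB, and dye dissolved in 10 mM Tris pH 10.5; absorbance read at 540 nm.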
(In general: In SRB staining, fixed cells bind dye roughly in proportion to their protein.)

In assay [2] the test system is HEp-2. The experiment in a line: Growth inhibition of human Hep2 cells at 1 uM after 48 hrs by sulforhodamine B assay. The format is functional. Particulars: HEp-2, 48 h, read-out: GI. A digest of the protocol: as §1
Assay [3] has as its system A549. The experiment in a line: Growth inhibition of human A549 cells at 1 uM after 48 hrs by sulforhodamine B assay. The class given is functional. Conditions: A549, 48 h, read-out: GI. The procedure, abridged: as §1
In assay [4] the test system is IMR-32. As to the kind of experiment: Growth inhibition of human IMR32 cells after 48 hrs by sulforhodamine B assay. The class given is functional, cell-based. Conditions: IMR-32, 48 h. A digest of the protocol:
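Cells kept in RPMI-1640 with 10% FBS, penicillin and streptomycin; trypan blue viability check beforehand. Seeded at 1 × 10^4 cells/well, 24 h at 37 °C, 5% CO2, then treated in quadruplicate for 48 h. Compounds diluted in medium with 50 µg/ml gentamycin; single test level 100 µM. TCA fixation at 4 °C for 1 h, SRB stain, Tris pH 10.5 solubilization, OD 540 nm. IC50 taken as the mean from dose-response curves.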

On to `COc1cccc2c1C(=O)c1c(O)c3c(c(O)c1C2=O)C[C@@](O)(C(=O)CO)C[C@@H]3O[C@H]1C[C@H](N)[C@H](O)[C@H](C)O1` [DOXORUBICIN], for which the inhibition of growth at 1 µM in assay [1] amounted to 55%; in assay [2], 57%; in assay [3] it was 93%. For the same compound, the pIC50 (as a rule, −log10 of the IC50, conventionally taken in molar units) in assay [4] was 5.77.
